Reference: ChEMBL document CHEMBL2086296, “Synthesis of novel quinoline-2-one based chalcones of potential anti-tumor activity” (Eur J Med Chem, 2012)

Tests used:
RPMI-8226 = assay: Cytotoxicity against human RPMI8226 cells after 24 hrs by SRB assay; type: cell-based; settings: rpmi-8226, 24 h
Method in brief: (§1)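 NCI 60-cell screen. Cells grown in RPMI 1640 with 5% FBS and 2 mM L-glutamine, seeded at 5,000–40,000 cells/well, preincubated 24 h at 37 °C in 5% CO2. Drug stock in DMSO, diluted in medium with gentamicin; five final concentrations, 100, 10, 1.0, 0.1 and […]. Time-zero plates were TCA-fixed. Protein read by SRB staining; GI50, TGI and LC50 taken relative to time-zero.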

EKVX [1] = assay: (§2) Cytotoxicity against human EKVX cells after 24 hrs by SRB assay; type: cell-based; method in brief: as §1
CCRF-CEM = assay: Cytotoxicity against human CCRF-CEM cells after 24 hrs by SRB assay; type: functional
Method in brief: (§3)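 NCI 60-line screen. Cells in RPMI 1640 with 5% FBS and 2 mM L-glutamine, seeded at 5,000–40,000 cells/well by doubling time, then incubated 24 h at 37 °C, 5% CO2 before dosing. Time-zero plates fixed with TCA at drug addition. DMSO stocks diluted in medium with gentamicin to five concentrations, […]. Protein read by SRB staining. GI50, TGI and LC50 derived relative to control and time-zero.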

DU-145 [2] = assay: (§4) Cytotoxicity against human DU145 cells after 24 hrs by SRB assay; type: cell-based; settings: du-145, 24 h; method in brief: as §1
HOP-62 [3] = assay: (§5) Cytotoxicity against human HOP62 cells after 24 hrs by SRB assay; type: functional; settings: HOP-62, 24 h; method in brief: as §3
MCF7 = assay: Cytotoxicity against human MCF7 cells after 24 hrs by SRB assay; type: functional; settings: MCF7, 24 h; method in brief: as §3
SF-539 = assay: Cytotoxicity against human SF539 cells after 24 hrs by SRB assay; type: functional; settings: SF-539, 24 h; method in brief: as §3
COLO 205 = assay: Cytotoxicity against human COLO205 cells after 24 hrs by SRB assay; type: cell-based; settings: colo 205, 24 h; method in brief: as §1
SF-295 [4] = assay: (§6) Cytotoxicity against human SF295 cells after 24 hrs by SRB assay; type: cell-based; settings: sf-295, 24 h; method in brief: as §1
RXF 393 [5] = assay: (§7) Cytotoxicity against human RXF393 cells after 24 hrs by SRB assay; type: cell-based; settings: rxf 393, 24 h; method in brief: as §1
RXF 393 [6] = assay: as §7; type: functional; settings: RXF 393, 24 h; method in brief: as §3
U-251 = assay: Cytotoxicity against human U251 cells after 24 hrs by SRB assay; type: functional; settings: U-251, 24 h
Method in brief: (§8)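 NCI 60-cell screen. Cells are grown in RPMI 1640 with 5% FBS and 2 mM L-glutamine and seeded at 5,000–40,000 cells/well according to doubling time. They are preincubated 24 h at 37 °C in 5% CO2, and Tz plates are TCA-fixed at drug addition. Drug stock is in DMSO, diluted in medium with gentamicin, and tested at five concentrations (100, 10, 1.0, 0.1, […]). Protein is read by SRB staining. GI50, TGI and LC50 are derived relative to time-zero and control wells.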

SF-295 [7] = assay: as §6; type: functional; settings: SF-295, 24 h; method in brief: as §3
HCT-15 [8] = assay: (§9) Cytotoxicity against human HCT15 cells after 24 hrs by SRB assay; type: functional; settings: HCT-15, 24 h; method in brief: as §3
HOP-62 [9] = assay: as §5; type: cell-based; settings: hop-62, 24 h; method in brief: as §1
SF-268 = assay: Cytotoxicity against human SF268 cells after 24 hrs by SRB assay; type: functional; settings: SF-268, 24 h; method in brief: as §3
MDA-MB-435 [10] = assay: (§10) Cytotoxicity against human MDA-MB-435 cells after 24 hrs by SRB assay; type: functional; settings: MDA-MB-435, 24 h; method in brief: as §3
TK-10 = assay: Cytotoxicity against human TK10 cells after 24 hrs by SRB assay; type: cell-based; settings: tk-10, 24 h
Method in brief: (§11)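 NCI 60-cell-line screen: cells grown in RPMI 1640 with 5% FBS and 2 mM L-glutamine, seeded at 5,000–40,000 cells/well by doubling time, and preincubated 24 h at 37 °C in 5% CO2. Time-zero plates were TCA-fixed. DMSO stocks were diluted in medium with gentamicin to five concentrations (100, 10, 1.0, 0.1, […]). Protein was read by SRB, and GI50, TGI and LC50 were derived against time-zero.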

NCI-H226 = assay: Cytotoxicity against human NCI-H226 cells after 24 hrs by SRB assay; type: cell-based; settings: nci-h226, 24 h; method in brief: as §1
SNB-75 = assay: Cytotoxicity against human SNB75 cells after 24 hrs by SRB assay; type: cell-based; settings: snb-75, 24 h; method in brief: as §11
MOLT-4 = assay: Cytotoxicity against human MOLT4 cells after 24 hrs by SRB assay; type: functional; settings: MOLT-4, 24 h; method in brief: as §3
SNB-19 = assay: Cytotoxicity against human SNB19 cells after 24 hrs by SRB assay; type: functional; settings: SNB-19, 24 h; method in brief: as §8
MDA-MB-435 [11] = assay: as §10; type: cell-based; settings: mda-mb-435, 24 h; method in brief: as §1
HOP-92 = assay: Cytotoxicity against human HOP92 cells after 24 hrs by SRB assay; type: cell-based; settings: hop-92, 24 h; method in brief: as §1
UACC-62 = assay: Cytotoxicity against human UACC62 cells after 24 hrs by SRB assay; type: functional; settings: UACC-62, 24 h; method in brief: as §8
HL-60 = assay: Cytotoxicity against human HL60 cells after 24 hrs by SRB assay; type: functional; settings: HL-60, 24 h; method in brief: as §3
786-0 = assay: Cytotoxicity against human 786-0 cells after 24 hrs by SRB assay; type: functional; settings: 786-0, 24 h; method in brief: as §3
OVCAR-4 = assay: Cytotoxicity against human OVCAR4 cells after 24 hrs by SRB assay; type: functional; settings: OVCAR-4, 24 h; method in brief: as §3
LOX IMVI = assay: Cytotoxicity against human LOXIMVI cells after 24 hrs by SRB assay; type: functional; method in brief: as §3
NCI-H460 = assay: Cytotoxicity against human NCI-H460 cells after 24 hrs by SRB assay; type: functional; settings: NCI-H460, 24 h; method in brief: as §3
SR = assay: Cytotoxicity against human SR cells after 24 hrs by SRB assay; type: cell-based; method in brief: as §11
DU-145 [12] = assay: as §4; type: functional; settings: DU-145, 24 h; method in brief: as §3
MDA-MB-468 = assay: Cytotoxicity against human MDA-MB-468 cells after 24 hrs by SRB assay; type: cell-based; settings: mda-mb-468, 24 h; method in brief: as §1
HCT-15 [13] = assay: as §9; type: cell-based; settings: hct-15, 24 h; method in brief: as §1
EKVX [14] = assay: as §2; type: functional; method in brief: as §3
ACHN [15] = assay: (§12) Cytotoxicity against human ACHN cells after 24 hrs by SRB assay; type: cell-based; method in brief: as §1
NCI/ADR-RES = assay: Cytotoxicity against human NCI/ADR-RES cells after 24 hrs by SRB assay; type: cell-based; method in brief: as §1
ACHN [16] = assay: as §12; type: functional; method in brief: as §3

## O=C(/C=C/c1cc2ccccc2[nH]c1=O)c1ccc(Cl)cc1
RPMI-8226
  LC50: > 100 µM
EKVX [1]
  LC50: > 100 µM
CCRF-CEM
  GI50: 3.5 µM
  TGI: > 100 µM
DU-145 [2]
  LC50: > 100 µM
HOP-62 [3]
  GI50: 7.43 µM
  TGI: 44.2 µM
MCF7
  GI50: 2.41 µM
  TGI: > 100 µM
SF-539
  GI50: 2.07 µM
  TGI: 8.02 µM
COLO 205
  LC50: > 100 µM
SF-295 [4]
  LC50: > 100 µM
RXF 393 [5]
  LC50: > 100 µM
RXF 393 [6]
  GI50: 4.32 µM
  TGI: 29.9 µM
U-251
  GI50: 2.52 µM
  TGI: 11.4 µM
SF-295 [7]
  GI50: 4.57 µM
  TGI: 38.3 µM
HCT-15 [8]
  GI50: 3.18 µM
  TGI: 20.2 µM
HOP-62 [9]
  LC50: > 100 µM
SF-268
  GI50: 7.15 µM
  TGI: 63.1 µM
MDA-MB-435 [10]
  GI50: 2.83 µM
  TGI: 13.1 µM
TK-10
  LC50: 75.8 µM
NCI-H226
  LC50: > 100 µM
SNB-75
  LC50: > 100 µM
MOLT-4
  GI50: 3.11 µM
  TGI: > 100 µM
SNB-19
  GI50: 5.11 µM
  TGI: > 100 µM
MDA-MB-435 [11]
  LC50: > 100 µM
HOP-92
  LC50: > 100 µM
UACC-62
  GI50: 5.71 µM
  TGI: 54.3 µM
HL-60
  GI50: 2.47 µM
  TGI: > 100 µM
786-0
  GI50: 13.8 µM
  TGI: > 100 µM
OVCAR-4
  GI50: 1.67 µM
  TGI: > 100 µM
LOX IMVI
  GI50: 3.26 µM
  TGI: 22.1 µM
NCI-H460
  GI50: 3.99 µM
  TGI: 18.9 µM
SR
  LC50: > 100 µM
DU-145 [12]
  GI50: 4.08 µM
  TGI: 48.9 µM
MDA-MB-468
  LC50: 53.2 µM
HCT-15 [13]
  LC50: > 100 µM
EKVX [14]
  GI50: 4.92 µM
  TGI: > 100 µM
ACHN [15]
  LC50: 90.6 µM
NCI/ADR-RES
  LC50: > 100 µM
ACHN [16]
  GI50: 7.27 µM
  TGI: 27.4 µM

## COc1ccc(C(=O)/C=C/c2cc3ccccc3[nH]c2=O)cc1
RPMI-8226
  LC50: > 100 µM
EKVX [1]
  LC50: > 100 µM
CCRF-CEM
  GI50: 4.04 µM
  TGI: > 100 µM
DU-145 [2]
  LC50: 35.8 µM
HOP-62 [3]
  GI50: 3.68 µM
  TGI: 11.6 µM
MCF7
  GI50: 2.86 µM
  TGI: 88.7 µM
SF-539
  GI50: 2.76 µM
  TGI: 7.49 µM
COLO 205
  LC50: 77.6 µM
SF-295 [4]
  LC50: 80.8 µM
RXF 393 [5]
  LC50: 33.5 µM
RXF 393 [6]
  GI50: 3.41 µM
  TGI: 8.53 µM
U-251
  GI50: 2.7 µM
  TGI: 10.9 µM
SF-295 [7]
  GI50: 3.98 µM
  TGI: 18.6 µM
HCT-15 [8]
  GI50: 3.18 µM
  TGI: 21.1 µM
HOP-62 [9]
  LC50: 59 µM
SF-268
  GI50: 2.85 µM
  TGI: 9.77 µM
MDA-MB-435 [10]
  GI50: 3.92 µM
  TGI: 17.4 µM
TK-10
  LC50: > 100 µM
NCI-H226
  LC50: > 100 µM
SNB-75
  LC50: 47.2 µM
MOLT-4
  GI50: 3.39 µM
  TGI: > 100 µM
SNB-19
  GI50: 4.2 µM
  TGI: 19.1 µM
MDA-MB-435 [11]
  LC50: 91.6 µM
HOP-92
  LC50: 80.9 µM
UACC-62
  GI50: 4.38 µM
  TGI: 19.3 µM
HL-60
  GI50: 3.36 µM
  TGI: > 100 µM
786-0
  GI50: 3.52 µM
  TGI: > 100 µM
OVCAR-4
  GI50: 2.94 µM
  TGI: > 100 µM
LOX IMVI
  GI50: 1.85 µM
  TGI: 5.54 µM
NCI-H460
  GI50: 2.75 µM
  TGI: 8.34 µM
SR
  LC50: > 100 µM
DU-145 [12]
  GI50: 3.14 µM
  TGI: 11.2 µM
MDA-MB-468
  LC50: 39.8 µM
HCT-15 [13]
  LC50: > 100 µM
EKVX [14]
  GI50: 4.4 µM
  TGI: 83.8 µM
ACHN [15]
  LC50: 57 µM
NCI/ADR-RES
  LC50: > 100 µM
ACHN [16]
  GI50: 3.93 µM
  TGI: 16.7 µM
